ChEMBL document CHEMBL1139875, “Discovery of 4-aminobutyric acid derivatives possessing anticonvulsant and antinociceptive activities: a hybrid pharmacophore approach” (2007)
Active and inactive are the calls of the source. The calls are words filed in the database; no cut-off is given here.

Legend:
[1] = system: Mus musculus; assay: Anticonvulsant activity in Swiss Albino mouse at 300 mg/kg, ip after 0.5 hr by MES test; format: functional, organism-based; design: dose 300 mg/kg
Outline: (§1)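 Mice (Swiss, 20-25 g) given i.p. doses of 30, 100 and 300 mg/kg under ADD program protocols, three per group, examined at 0.5 and 4 h in MES, scPTZ, scSTY or scPIC seizure tests. Value is the minimum dose protecting half or more of the mice.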

[2] = system: Mus musculus; assay: Anticonvulsant activity in Swiss Albino mouse at 300 mg/kg, ip after 4 hrs by MES test; format: functional, organism-based; design: dose 300 mg/kg; outline: as §1
[3] = system: Mus musculus; assay: Anticonvulsant activity in Swiss Albino mouse at 300 mg/kg, ip after 0.5 hr by scPTZ test; format: functional, organism-based; design: dose 300 mg/kg; outline: as §1
[4] = system: Mus musculus; assay: Anticonvulsant activity in Swiss Albino mouse at 300 mg/kg, ip after 0.5 hr by scSTY test; format: functional, organism-based; design: dose 300 mg/kg; outline: as §1
[5] = system: Mus musculus; assay: Anticonvulsant activity in Swiss Albino mouse at 300 mg/kg, ip after 4 hrs by scSTY test; format: functional, organism-based; design: dose 300 mg/kg; outline: as §1
[6] = system: Mus musculus; assay: Anticonvulsant activity in Swiss Albino mouse at 300 mg/kg, ip after 0.5 hr by scPIC test; format: functional, organism-based; design: dose 300 mg/kg; outline: as §1
[7] = system: Mus musculus; assay: Anticonvulsant activity in Swiss Albino mouse at 300 mg/kg, ip after 4 hrs by scPIC test; format: functional, organism-based; design: dose 300 mg/kg; outline: as §1
[8] = system: Mus musculus; assay: Neurotoxicity in Swiss Albino mouse at 300 mg/kg, ip after 0.5 hr by rotarod test; format: functional, organism-based; design: dose 300 mg/kg
Outline: (§2)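 Swiss mice (20-25 g) are trained on an accelerating rotorod (10 rpm, 3.2 cm rod), then injected i.p. at 30, 100 or 300 mg/kg, with three per group. Neurotoxicity means failure to keep equilibrium for at least 1 min in each of three trials, checked at 0.5 and 4 h. The value reported is the minimum dose affecting half or more of the mice.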

[9] = system: Mus musculus; assay: Neurotoxicity in Swiss Albino mouse at 300 mg/kg, ip after 4 hrs by rotarod test; format: functional, organism-based; design: dose 300 mg/kg; outline: as §2
[10] = system: Mus musculus; assay: Analgesic activity in Swiss Albino mouse assessed as number of acetic acid-induced writhing per 30 min after 100 mg/kg, ip; format: functional; conditions: route intraperitoneal
Outline: (§3)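 Mice in groups of six dosed i.p. at 100 mg/kg, controls receiving 30% v/v PEG 400 in water. Writhing induced by i.p. 0.1 mL of 3% v/v acetic acid 1 h after drug. Writhes (abdominal stretch with at least one hind limb extended) counted over 30 min; % inhibition calculated. Mean ± SEM, Student's t test.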

[11] = system: Mus musculus; assay: Analgesic activity in Swiss Albino mouse assessed as inhibition of acetic acid-induced writhing responses at 100 mg/kg, ip; format: functional; conditions: route intraperitoneal; outline: as §3
[12] = system: Rattus norvegicus; assay: Anti-dynamic allodynia effect in Sprague-Dawley rat SNL model assessed as latency to paw withdrawal 100 mg/kg, ip after 0.5 hr; format: functional; conditions: route intraperitoneal
Outline: (§4)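 Left L5 spinal nerve ligation rats, tested preoperatively and 9 days postoperatively, then given 100 mg/kg i.p. (vehicle 30% v/v PEG 400 in water). After 10 min acclimatization, plantar surface of affected paw stroked mildly with a cotton-bud; paw lift response recorded. n = 4; retested 0.5-2.5 h post-dose.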

[13] = system: Rattus norvegicus; assay: Anti-dynamic allodynia effect in Sprague-Dawley rat SNL model assessed as latency to paw withdrawal 100 mg/kg, ip after 1 hr; format: functional; conditions: route intraperitoneal; outline: as §4
[14] = system: Rattus norvegicus; assay: Anti-dynamic allodynia effect in Sprague-Dawley rat SNL model assessed as latency to paw withdrawal 100 mg/kg, ip after 1.5 hrs; format: functional; conditions: route intraperitoneal; outline: as §4
[15] = system: Rattus norvegicus; assay: Anti-dynamic allodynia effect in Sprague-Dawley rat SNL model assessed as latency to paw withdrawal 100 mg/kg, ip after 2 hrs; format: functional; conditions: route intraperitoneal; outline: as §4
[16] = system: Rattus norvegicus; assay: Anti-dynamic allodynia effect in Sprague-Dawley rat SNL model assessed as latency to paw withdrawal 100 mg/kg, ip after 2.5 hrs; format: functional; conditions: route intraperitoneal; outline: as §4
[17] = system: Rattus norvegicus; assay: Anti-cold allodynia effect in Sprague-Dawley rat SNL model assessed as duration of paw withdrawal 100 mg/kg, ip after 0.5 hr; format: functional; conditions: route intraperitoneal
Outline: (§5)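 Left L5 spinal nerve ligation under pentobarbital (65 mg/kg i.p.). Allodynic rats dosed i.p. 100 mg/kg, vehicle 30% v/v PEG 400 in water. Acetone (100-200 µL) misted onto midplantar affected paw after 10 min acclimatization; paw withdrawal duration, mean of three samples at least 3 min apart; n = 4 rats.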

[18] = system: Rattus norvegicus; assay: Anti-cold allodynia effect in Sprague-Dawley rat SNL model assessed as duration of paw withdrawal 100 mg/kg, ip after 1 hrs; format: functional; conditions: route intraperitoneal; outline: as §5
[19] = system: Rattus norvegicus; assay: Anti-cold allodynia effect in Sprague-Dawley rat SNL model assessed as duration of paw withdrawal 100 mg/kg, ip after 1.5 hrs; format: functional; conditions: route intraperitoneal; outline: as §5
[20] = system: Rattus norvegicus; assay: Anti-cold allodynia effect in Sprague-Dawley rat SNL model assessed as duration of paw withdrawal 100 mg/kg, ip after 2 hrs; format: functional; conditions: route intraperitoneal; outline: as §5
[21] = system: Rattus norvegicus; assay: Anti-cold allodynia effect in Sprague-Dawley rat SNL model assessed as duration of paw withdrawal 100 mg/kg, ip after 2.5 hrs; format: functional; conditions: route intraperitoneal; outline: as §5
[22] = system: Rattus norvegicus; assay: Antihyperalgesic effects in Sprague-Dawley rat CCI model assessed as duration of paw withdrawal at 100 mg/kg, ip after 0.5 hr; format: functional; conditions: route intraperitoneal
[23] = system: Rattus norvegicus; assay: Antihyperalgesic effects in Sprague-Dawley rat CCI model assessed as duration of paw withdrawal at 100 mg/kg, ip after 1 hr; format: functional; conditions: route intraperitoneal
[24] = system: Rattus norvegicus; assay: Antihyperalgesic effects in Sprague-Dawley rat CCI model assessed as duration of paw withdrawal at 100 mg/kg, ip after 1.5 hrs; format: functional; conditions: route intraperitoneal
[25] = system: Rattus norvegicus; assay: Antihyperalgesic effects in Sprague-Dawley rat CCI model assessed as duration of paw withdrawal at 100 mg/kg, ip after 2 hrs; format: functional; conditions: route intraperitoneal
[26] = system: Rattus norvegicus; assay: Antihyperalgesic effects in Sprague-Dawley rat CCI model assessed as duration of paw withdrawal at 100 mg/kg, ip after 2.5 hrs; format: functional; conditions: route intraperitoneal
[27] = system: Rattus norvegicus; assay: Effect on spontaneous pain in Sprague-Dawley rat SNL model assessed as duration of paw withdrawal at 100 mg/kg, ip after 0.5 hr; format: functional; conditions: route intraperitoneal
Outline: (§6)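 Rats underwent left L5 spinal nerve ligation (Kim and Chung) under i.p. pentobarbital (65 mg/kg). Spontaneous pain is recorded for 5 min after 10 min acclimatization, as cumulative duration the ipsilateral paw is lifted, excluding locomotor lifts. Dosing is 100 mg/kg i.p. in 30% v/v PEG 400/water, with testing at 0.5–2.5 h. Four rats, mean ± SEM versus predrug, one-way ANOVA with Bonferroni.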

[28] = system: Rattus norvegicus; assay: Effect on spontaneous pain in Sprague-Dawley rat SNL model assessed as duration of paw withdrawal at 100 mg/kg, ip after 1 hr; format: functional; conditions: route intraperitoneal; outline: as §6
[29] = system: Rattus norvegicus; assay: Effect on spontaneous pain in Sprague-Dawley rat SNL model assessed as duration of paw withdrawal at 100 mg/kg, ip after 1.5 hrs; format: functional; conditions: route intraperitoneal; outline: as §6
[30] = system: Rattus norvegicus; assay: Effect on spontaneous pain in Sprague-Dawley rat SNL model assessed as duration of paw withdrawal at 100 mg/kg, ip after 2 hrs; format: functional; conditions: route intraperitoneal; outline: as §6
[31] = system: Rattus norvegicus; assay: Effect on spontaneous pain in Sprague-Dawley rat SNL model assessed as duration of paw withdrawal at 100 mg/kg, ip after 2.5 hrs; format: functional; conditions: route intraperitoneal; outline: as §6
[32] = species: Rattus norvegicus; assay: Anti-dynamic allodynic effect in Sprague-Dawley rat CCI model assessed as latency to paw withdrawal after 0.5 hr; format: functional
Outline: (§7)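 Rats with sciatic nerve chronic constriction injury (pentobarbital 65 mg/kg i.p. anaesthesia), baseline and day 9 testing, then drug per randomization table. After 10 min acclimatization, affected plantar surface stroked mildly with a cotton-bud; paw lift recorded. n = 4; retested 0.5-2.5 h post-dose.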

[33] = species: Rattus norvegicus; assay: Anti-dynamic allodynic effect in Sprague-Dawley rat CCI model assessed as latency to paw withdrawal after 1 hr; format: functional; outline: as §7
[34] = species: Rattus norvegicus; assay: Anti-dynamic allodynic effect in Sprague-Dawley rat CCI model assessed as latency to paw withdrawal after 1.5 hr; format: functional; outline: as §7
[35] = species: Rattus norvegicus; assay: Anti-dynamic allodynic effect in Sprague-Dawley rat CCI model assessed as latency to paw withdrawal after 2 hr; format: functional; outline: as §7
[36] = species: Rattus norvegicus; assay: Anti-dynamic allodynic effect in Sprague-Dawley rat CCI model assessed as latency to paw withdrawal after 2.5 hr; format: functional; outline: as §7

## O=C(O)CCCNC(=O)N/N=C(\c1ccccc1)c1ccc(Br)cc1
[1]
  Activity: Active
[2]
  Activity: inactive
[3]
  Activity: inactive
[4]
  Activity: Active
[5]
  Activity: Active
[6]
  Activity: inactive
[7]
  Activity: inactive
[8]
  Activity: inactive
[9]
  Activity: inactive
[10]
  Activity: 21
[11]
  inhibition in vivo at 100 mg/kg: 89%
[12]
  Activity: 9.8 s
[13]
  Activity: 10.6 s
[14]
  Activity: 10.8 s
[15]
  Activity: 10.3 s
[16]
  Activity: 10.23 s
[17]
  Activity: 19.1 s
[18]
  Activity: 23.8 s
[19]
  Activity: 11.8 s
[20]
  Activity: 10.8 s
[21]
  Activity: 10.2 s
[22]
  Activity: 20.5 s
[23]
  Activity: 8.5 s
[24]
  Activity: 5.1 s
[25]
  Activity: 7.3 s
[26]
  Activity: 5.6 s
[27]
  Activity: 25.1 s
[28]
  Activity: 28.5 s
[29]
  Activity: 23.1 s
[30]
  Activity: 10.1 s
[31]
  Activity: 8.7 s
[32]
  Activity: 11.4 s
[33]
  Activity: 10.3 s
[34]
  Activity: 10.6 s
[35]
  Activity: 10.9 s
[36]
  Activity: 11.3 s
